What is called EC50 is the concentration needed to bring the measured effect to its halfway point. The term CC50 denotes the concentration giving 50% cytotoxicity.

The structures appear in SMILES notation.

The test system of one data set is Zika virus. In words: Antiviral activity against Zika virus PRVABC-59 infected in human SNB19 cells assessed as reduction in viral titer incubated for 24 hrs by viral titer assay. In kind it is functional, organism-based, SNB-19. The procedure, abridged:
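SNB-19 glioblastoma cells seeded 1 day ahead and pretreated 1 h with graded compound concentrations (final DMSO 0.1%). Infected with C6/36-derived PRVABC59 at MOI 1; supernatants taken 24 h post-infection. Virus titred by focus-forming unit assay on confluent Vero monolayers: 2 h inoculation, methylcellulose overlay for 48 h, PFA fixation, 4G2 antibody then HRP secondary, DAB–nickel, foci counted. Niclosamide reference included each run.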

Data set [1] is described as follows: (§1) Cytotoxicity against African green monkey Vero cells assessed as reduction in cell viability incubated for 48 hrs by MTT assay. Conditions: chlorocebus sabaeus, Vero cells; call rule not given here. It is filed as cell-based. An outline of the steps: (§2)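 MTT viability readout. Cells plated at 1.0 ×10⁴ per well overnight, then exposed to compounds, with 0.1% DMSO vehicle as control: SNB-19 for 24 h, Vero for 48 h. MTT at 0.5 mg/mL final, 4 h at 37 °C; formazan dissolved in DMSO, absorbance at 570 nm. CC₅₀ from % viability versus control; each concentration repeated 3 times independently.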
Background: Tetrazolium assays rely on reduction of a dye to a coloured formazan, in cell work by metabolically active cells.

A short description of data set [2]: (§3) Cytotoxicity against human SNB19 cells assessed as reduction in cell viability incubated for 24 hrs by MTT assay. In kind it is cell-based, SNB-19. Particulars: SNB19 cells. An outline of the steps: as §2
A short description of data set [3]: Selectivity index, ratio of CC50 for human SNB19 cells to EC50 for Zika virus PRVABC-59. In kind it is toxicity. Particulars: read-out: Ratio CC50/EC50. An outline of the steps: (§4)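 Selectivity index taken as CC₅₀ over EC₅₀. CC₅₀ comes from MTT in Vero (48 h) or SNB-19 (24 h) cells. EC₅₀ comes from the ZIKV PRVABC59 titer-reduction assay in SNB-19 cells (MOI 1, 24 h, focus-forming units on Vero).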

A further data set has as its system Vero. Described as §1. In kind it is cell-based. Conditions: chlorocebus sabaeus, vero, 48 h. An outline of the steps:
as §2

The test system of the next data set is SNB-19. The description is as §3. In kind it is cell-based. Particulars: snb-19, 24 h. The procedure, abridged:
as §2

A short description of data set [4]: Selectivity index, ratio of CC50 for African green monkey Vero cells to EC50 for Zika virus PRVABC-59. It is filed as toxicity. Conditions: read-out: Ratio CC50/EC50. The procedure, abridged: as §4
Setting [5] is: Zika virus, PRVABC-59, SNB-19, 24 h, read-out: EC50.

Turning to `C=C1CC[C@H]2[C@@](C)(CCC(=O)[C@@]2(C)COC(C)=O)[C@@H]1C/C=C1/C(=O)OC[C@@H]1Oc1cccc2cccnc12`, in the data set on Zika virus (snb-19), the EC50 entry is “Not Active”. Moreover, the half-maximal cytotoxic concentration (CC50) at 48 h in data set [1] came out at 12.8 µM. For the same compound, in data set [2], the CC50 at 24 h was determined as 21.9 µM.

Regarding `C=C1CC[C@@H]2[C@](C)(CO)[C@H](O)CC[C@@]2(C)[C@@H]1C/C=C1/C(=O)OC[C@@H]1Oc1c(Cl)cc(Cl)c2cccnc12`, the selectivity ratio in data set [3] and in data set [4] was more than 7.5 each time. Also, the concentration for a half-maximal effect (EC50) in the data set with Zika virus (setting [5]) was 13.3 µM. In addition, the CC50 in the data set on Vero and with SNB-19 was more than 100 µM each time.

Take `C=C1CC[C@@H]2[C@]3(C)COC(C)(C)O[C@@H]3CC[C@@]2(C)[C@@H]1C/C=C1/C(=O)OC[C@H]1Oc1c(Cl)cc(Cl)c2cccnc12`: the EC50 result in the data set with Zika virus (snb-19) is reported as “Not Active”. For the same compound, the 50% cytotoxic concentration (CC50) at 48 h in data set [1] came to 58.6 µM. For the same compound, the cytotoxic concentration (CC50) at 24 h in data set [2] was determined as 63.5 µM.

As for `C=C1CC[C@@H]2[C@](C)(COC(C)=O)[C@H](O)CC[C@@]2(C)[C@@H]1C/C=C1/C(=O)OC[C@@H]1Oc1c(Cl)cc(Cl)c2cccnc12`, the 50% effective concentration (EC50) result with Zika virus (snb-19) is “Not Active”. Moreover, in data set [1], the 50% cytotoxic concentration (CC50) at 48 h is 51.9 µM. In addition, the CC50 at 24 h in data set [2] came out at 39.3 µM.

Turning to `C=C1CC[C@@H]2[C@](C)(CO)[C@H](O)CC[C@@]2(C)[C@@H]1C/C=C1/C(=O)OC[C@H]1Oc1cccc2ccc(C)nc12`, the EC50 result with Zika virus (snb-19) is on record as “Not Active”. Moreover, the CC50 at 48 h in data set [1] was found to be 61.4 µM. Further, the CC50 at 24 h in data set [2] was more than 100 µM.

For `C=C1CC[C@@H]2[C@](C)(CO)[C@H](O)CC[C@@]2(C)[C@@H]1C/C=C1/C(=O)OC[C@@H]1Oc1cccc2ccc(C)nc12`, the selectivity ratio in data set [3] is more than 3.9; in data set [4], 3.9. Also, the concentration giving a half-maximal response (EC50) with Zika virus (setting [5]) is 25.8 µM. The CC50 is 99.8 µM with Vero and more than 100 µM in the data set on SNB-19.

`C=C1CC[C@@H]2[C@]3(C)COC(C)(C)O[C@@H]3CC[C@@]2(C)[C@@H]1C/C=C1/C(=O)OC[C@@H]1Oc1cccc2cccnc12`: the selectivity ratio in data set [3] came out at 0.82; in data set [4], 0.85. Besides, the EC50 with Zika virus (setting [5]) amounted to 25.9 µM. Besides, the CC50 in the data set on Vero amounted to 22 µM; in the data set on SNB-19 it was 21.1 µM.

As for `C=C1CC[C@@H]2[C@]3(C)COC(C)(C)O[C@@H]3CC[C@@]2(C)[C@@H]1C/C=C1/C(=O)OC[C@H]1Oc1cccc2ccc(C)nc12`, the selectivity ratio is 4 in data set [3] and 3.9 in data set [4]. In addition, in the data set with Zika virus (setting [5]), the EC50 was determined as 16.6 µM. For the same compound, the cytotoxic concentration (CC50) stood at 65.3 µM in the data set on Vero and 66.5 µM in the data set on SNB-19.

Turning to `C=C1CC[C@@H]2[C@](C)(COC(C)=O)[C@H](O)CC[C@@]2(C)[C@@H]1C/C=C1/C(=O)OC[C@H]1Oc1c(Cl)cc(Cl)c2cccnc12`, the figures for the selectivity ratio in data set [3] and in data set [4] were 19.7 and 18.9, respectively. For the same compound, in the data set with Zika virus (setting [5]), the concentration giving a half-maximal response (EC50) stood at 4.5 µM. For the same compound, the half-maximal cytotoxic concentration (CC50) in the data set on Vero was found to be 85 µM; with SNB-19 it was 88.7 µM.

On to `C=C1CC[C@H]2[C@@](C)(CCC(=O)[C@@]2(C)COC(C)=O)[C@@H]1C/C=C1/C(=O)OC[C@@H]1Oc1cccc2ccc(C)nc12`, for which the EC50 entry in the data set on Zika virus (snb-19) is on record as “Not Active”. The CC50 at 48 h in data set [1] stood at 46.7 µM. In data set [2], the cytotoxic concentration (CC50) at 24 h was found to be 51.7 µM.

Regarding `C=C1CC[C@@H]2[C@]3(C)COC(C)(C)O[C@@H]3CC[C@@]2(C)[C@@H]1C/C=C1/C(=O)OC[C@@H]1Oc1c(Cl)cc(Cl)c2cccnc12`, the EC50 entry in the data set with Zika virus (snb-19) was “Not Active”. For the same compound, the half-maximal cytotoxic concentration (CC50) at 48 h in data set [1] was 55.9 µM. Further, in data set [2], the cytotoxic concentration (CC50) at 24 h turned out to be 39.3 µM.

Consider `C=C1CC[C@@H]2[C@](C)(CO)[C@H](O)CC[C@@]2(C)[C@@H]1C/C=C1/C(=O)OC[C@H]1Oc1c(Cl)cc(Cl)c2cccnc12`, for which the selectivity ratio in data set [3] worked out at 10.9; in data set [4] it was 7.5. The 50% effective concentration (EC50) in the data set with Zika virus (setting [5]) was 7.8 µM. In addition, in the data set on SNB-19, the 50% cytotoxic concentration (CC50) came to 85.2 µM.

For `C=C1CC[C@@H]2[C@]3(C)COC(C)(C)O[C@@H]3CC[C@@]2(C)[C@@H]1C/C=C1/C(=O)OC[C@H]1Oc1cccnc1[N+](=O)[O-]`, the 50% effective concentration (EC50) entry in the data set with Zika virus (snb-19) was “Not Active”. For the same compound, in data set [1], the CC50 at 48 h turned out to be 26.2 µM. Further, the 50% cytotoxic concentration (CC50) at 24 h in data set [2] stood at 46.5 µM.

With `C=C1CC[C@H]2[C@@](C)(CCC(=O)[C@@]2(C)COC(C)=O)[C@@H]1C/C=C1/C(=O)OC[C@@H]1Oc1c(Cl)cc(Cl)c2cccnc12`, the selectivity ratio is 2.9 in data set [3] and 2.3 in data set [4]. The EC50 in the data set on Zika virus (setting [5]) was determined as 24.6 µM. Also, the CC50 with Vero is 57.4 µM; with SNB-19, 72 µM.

Consider `C=C1CC[C@@H]2[C@](C)(COC(C)=O)[C@H](O)CC[C@@]2(C)[C@@H]1C/C=C1/C(=O)OC[C@H]1Oc1cccc2ccc(C)nc12`, for which the EC50 entry in the data set with Zika virus (snb-19) is on record as “Not Active”. The CC50 at 48 h in data set [1] amounted to 50.6 µM. Besides, the cytotoxic concentration (CC50) at 24 h in data set [2] was more than 100 µM.

For `C=C1CC[C@@H]2[C@](C)(COC(C)=O)[C@H](O)CC[C@@]2(C)[C@@H]1C/C=C1/C(=O)OC[C@@H]1Oc1cccc2ccc(C)nc12`, the EC50 result in the data set with Zika virus (snb-19) was “Not Active”. For the same compound, the CC50 at 48 h in data set [1] was 46.5 µM. Moreover, the CC50 at 24 h in data set [2] came out at 65.9 µM.

As to `C=C1CC[C@@H]2[C@](C)(COC(C)=O)[C@H](O)CC[C@@]2(C)[C@@H]1C/C=C1/C(=O)OC[C@@H]1Oc1cccc2cccnc12`, in the data set on Zika virus (snb-19), the EC50 entry is “Not Active”. Further, in data set [1], the 50% cytotoxic concentration (CC50) at 48 h is 27.5 µM. The CC50 at 24 h in data set [2] amounted to 49.5 µM.

As for `C=C1CC[C@@H]2[C@](C)(CO)[C@H](O)CC[C@@]2(C)[C@@H]1C/C=C1/C(=O)OC[C@H]1Oc1ccnc2ccccc12`, the results for the selectivity ratio in data set [3] and in data set [4] were 5.5 and 2.1, respectively. For the same compound, the EC50 with Zika virus (setting [5]) is 11 µM. Further, the CC50 at 48 h in data set [1] is 22.8 µM. The CC50 in the data set on SNB-19 came to 60.1 µM.

For the compound `C=C1CC[C@@H]2[C@](C)(CO)[C@H](O)CC[C@@]2(C)[C@@H]1C/C=C1/C(=O)OC[C@@H]1Oc1ccnc2ccccc12`, the EC50 result in the data set with Zika virus (snb-19) was “Not Active”. Further, in data set [1], the 50% cytotoxic concentration (CC50) at 48 h amounted to 20.7 µM. Besides, in data set [2], the CC50 at 24 h came to 61.2 µM.

As for `C=C1CC[C@@H]2[C@](C)(CO)[C@H](O)CC[C@@]2(C)[C@@H]1C/C=C1/C(=O)OC[C@@H]1Oc1cccc2cccnc12`, the results for the selectivity ratio in data set [3] and in data set [4] were 17.5 and 16.1, respectively. Further, the concentration for a half-maximal effect (EC50) in the data set on Zika virus (setting [5]) was determined as 1.3 µM. Also, in data set [1], the cytotoxic concentration (CC50) at 48 h came out at 20.8 µM. In addition, the CC50 in the data set on SNB-19 was 22.7 µM.

Regarding `C=C1CC[C@@H]2[C@]3(C)COC(C)(C)O[C@@H]3CC[C@@]2(C)[C@@H]1C/C=C1/C(=O)OC[C@@H]1Oc1cccc2ccc(C)nc12`, the figures for the selectivity ratio in data set [3] and in data set [4] were 9.2 and 6.6, respectively. Further, in the data set on Zika virus (setting [5]), the EC50 was 8.5 µM. The CC50 is 55.9 µM in the data set with Vero and 78.4 µM with SNB-19.

On to `C=C1CC[C@H]2[C@@](C)(CCC(=O)[C@@]2(C)COC(C)=O)[C@@H]1C/C=C1/C(=O)OC[C@H]1Oc1cccc2ccc(C)nc12`, for which the EC50 result in the data set with Zika virus (snb-19) is “Not Active”. For the same compound, the CC50 at 48 h in data set [1] is 72.4 µM. Besides, in data set [2], the 50% cytotoxic concentration (CC50) at 24 h was more than 100 µM.

For the compound `C=C1CC[C@@H]2[C@](C)(CO)[C@H](O)CC[C@@]2(C)[C@@H]1C/C=C1/C(=O)OC[C@H]1Oc1cccnc1[N+](=O)[O-]`, the selectivity ratio was 5.4 in data set [3] and 3 in data set [4]. The half-maximal effective concentration (EC50) in the data set with Zika virus (setting [5]) came out at 12.5 µM. Further, the CC50 stood at 37.7 µM in the data set with Vero and 67.7 µM in the data set on SNB-19.

As to `C=C1CC[C@H]2[C@@](C)(CCC(=O)[C@@]2(C)COC(C)=O)[C@@H]1C/C=C1/C(=O)OC[C@H]1Oc1c(Cl)cc(Cl)c2cccnc12`, the EC50 entry in the data set with Zika virus (snb-19) is on record as “Not Active”. Also, the CC50 at 48 h in data set [1] was found to be 64.7 µM. Further, in data set [2], the CC50 at 24 h was more than 100 µM.

(Values after ChEMBL document CHEMBL4602646, “Design, synthesis and discovery of andrographolide derivatives against Zika virus infection” (Eur J Med Chem, 2020).)
